Data as given in the array DNA melting data of Ke et al. (doi:10.1101/2024.01.08.574731).

Tests used:
[1] = folding enthalpy; higher = less favourable; fluorescence melt of hairpins on a sequencing array, two-state fit; conditions: sodium 0.088 M
In short: (§1)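 In 50 mM Na-HEPES pH 8.0 containing 25 mM NaCl, hairpins from the library on a sequenced MiSeq flow cell were imaged for Cy3 fluorescence at 2.5 °C steps up to 60 °C, with Cy3 and quencher oligos annealed. After normalisation to pre-quench Cy3 and to control constructs, two-state fits with bootstrapping gave melting temperature and folding enthalpy. Four replicates were combined by inverse-variance weighting, and fitted temperatures were shifted up by 9.35 °C to match UV melts.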

[2] = melting temperature; fluorescence melt of hairpins on a sequencing array, two-state fit, raised by 9.35 °C to match UV melts; conditions: sodium 0.088 M
In short: as §1

Row | Sequence | folding enthalpy [1] [kcal/mol] | Tm [2] [°C]
1 | GTGAGCGAAAGCTTACAC ((((((....)))..))) | -14 | 49
2 | GCAGGGCGAAAGCACAGC ((.(.((....)).).)) | -20.6 | 56.8
3 | GAAGGTGGAAACACCTCC (.(((((....))))).) | -12.3 | 40.8
4 | GCGATAATCGC ((((...)))) | -20.7 | 44.4
5 | GTTCACGAAAGTGAAAC ((((((....))).))) | -16.3 | 46.1
6 | GGTCACGAAAGTGGCACC ((((((....)))..))) | -11.7 | 47.6
7 | GATCAGTTTCTGATC ((((((...)))))) | -43.7 | 50.8
8 | GTGAGCCGAAAGGCCAC (((.(((....)))))) | -18.7 | 64.7
9 | GCTAAGCGAAAGCGTCGC ((.(.((....)).).)) | -14 | 45.8
10 | GGTTACGAAAGTACACC ((((((....))).))) | -22.7 | 42.2
11 | CGCACGGAAACGTACGCG ((((((....)))..))) | -22.1 | 46.1
12 | GCGCGCGAAAGCGGTCGC ((((((....)))..))) | -16.1 | 63.6
13 | GATCTGGTATCAGATC ((((((....)))))) | -41.8 | 55.5
14 | GATCATTCAGATGATC ((((((....)))))) | -36.9 | 46.9
15 | GCTAAGCGAAAGCTAGC (((.(((....)))))) | -31.8 | 56.1
16 | GGTATAGGAAACTATGCC ((.((((....)))).)) | -33.1 | 43.2
17 | GGATTCGGAAACGAGTTC (.(.(((....))).).) | -18.1 | 28.7
18 | GGCATTCGAAAGAAAGCC (((.(((....))).))) | -40.4 | 50.5
19 | ATAGTGAAAACTAT (((((....))))) | -12.8 | 30.4
20 | GTATACGAAAGTATGTAC ((((((....)))..))) | -12.4 | 30.6
21 | GATCTTTAGAAGATC ((((((...)))))) | -24.7 | 38.7
22 | GCGTAACCACGC ((((....)))) | -23.3 | 54.8
23 | GCCTAGGGAAACTTAGGC (((((.(....).))))) | -31.6 | 47.5

Row | Sequence | folding enthalpy [1] [kcal/mol] | Tm [2] [°C]
24 | GGGCCCACGAAAGTGCCC (((..(((....)))))) | -18.8 | 50.4
25 | GGAGGCGGAAACGCCCCC ((.((((....)))).)) | -14.8 | 56.4
26 | GCTTATGGAAACATAAGC (((((((....))))))) | -40.6 | 56
27 | GTGGGTCGAAAGACACAC (((.(((....))).))) | -47 | 63.5
28 | GCACGGTCGAAAGACTGC (((..(((....)))))) | -13.9 | 39.4
29 | GGACTTGGAAACAGGTCC ((((.((....)).)))) | -46.5 | 49.4
30 | GGTGACGAAAGTCTGACC ((((((....)))..))) | -15.6 | 39.7
31 | GTCATGGGAAACTATGGC (.(((.(....).))).) | -22.4 | 32.1
32 | GTACCACGAAAGTGATAC (((.(((....))).))) | -24.3 | 43.7
33 | GACGACGGAAACACCGTC ((((..(....)..)))) | -13.2 | 38.2
34 | GGTTCAGGAAACTGAGCC ((.((((....)))).)) | -30.2 | 50
35 | GACTAGGGAAACCCAGTC ((((.((....)).)))) | -30.1 | 40.2
36 | GATCTTGTAGAAGATC ((((((....)))))) | -27.5 | 46.4
37 | GTCATGCCGAAAGGCGAC (((..(((....)))))) | -12.3 | 41.3
38 | GATCACCTGCGTGATC ((((((....)))))) | -48.3 | 54.9
39 | GCTCGATCGAAAGATAGC (((..(((....)))))) | -11.7 | 28.1
40 | GGCCACGCGAAAGCGGCC (((..(((....)))))) | -19 | 62.5
41 | GTGGACCGAAAGGTTCAC (((.(((....))).))) | -36.7 | 59.8
42 | GGCATCGGAAACGGTGTC (.((.((....)).)).) | -25.7 | 44.8
43 | GAACCACCGAAAGGTTTC (((..(((....)))))) | -9.16 | 22.3
44 | GATCGTGGGGACGATC ((((((....)))))) | -36.2 | 54.3
45 | GACAACGAAAGTTCGTC ((((((....))).))) | -21 | 42.6
46 | GATCTGTTAACAGATC ((((((....)))))) | -39.8 | 54.7
